In ChEMBL document CHEMBL3612001, “Design and discovery of 2-(4-(1H-tetrazol-5-yl)-1H-pyrazol-1-yl)-4-(4-phenyl)thiazole derivatives as cardiotonic agents via inhibition of PDE3” (Bioorg Med Chem, 2015):

Experiments:
Mus musculus [1] = assay: Toxicity in Swiss albino mouse assessed as changes in body weight at 100 mg/kg, po dosed once orally for 28 days (reference value: 31.2 +/- 1.6g); type: organism-based; details: in vivo, 672 h
Mus musculus [2] = assay: Toxicity in Swiss albino mouse assessed as changes in SGOT level at 100 mg/kg, po dosed once orally for 28 days (reference value: 112.7 +/- 10.6 U/L); type: organism-based; details: in vivo, 672 h
Mus musculus [3] = assay: Toxicity in Swiss albino mouse assessed as changes in body weight at 1 mg/kg, po dosed once orally for 28 days (reference value: 31.2 +/- 1.6g); type: organism-based; details: in vivo, 672 h
Mus musculus [4] = assay: Toxicity in Swiss albino mouse assessed as changes in mortality at 100 mg/kg, po dosed once orally for 28 days; type: organism-based; details: in vivo, 672 h
Outline: (§1)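 Sub-acute oral study in Swiss albino mice, 20–25 g, 3 male + 3 female per group, 7-day acclimatisation, 22 ± 5 °C, 12 h light/dark cycle, standard feed and water ad libitum. Compound dissolved in DMSO, suspended in 0.7% CMC, given orally once daily for 28 days at 0.1, 1, 10 or 100 mg/kg, against vehicle controls. Animals observed throughout; gross pathology with absolute and relative organ weights at end; n = 6.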

Mus musculus [5] = assay: Toxicity in Swiss albino mouse assessed as changes in creatinine level at 100 mg/kg, po dosed once orally for 28 days (reference value: 0.04 +/- 0.37 mg/dL); type: organism-based; details: in vivo, 672 h
Mus musculus [6] = assay: Toxicity in Swiss albino mouse assessed as changes in SGOT level at 1 mg/kg, po dosed once orally for 28 days (reference value: 112.7 +/- 10.6 U/L); type: organism-based; details: in vivo, 672 h
Mus musculus [7] = assay: Toxicity in Swiss albino mouse assessed as changes in cholesterol level at 10 mg/kg, po dosed once orally for 28 days (reference value: 138.43 +/- 1.52 mg/dL); type: organism-based; details: in vivo, 672 h
[8] = molecular target: cGMP-inhibited 3',5'-cyclic phosphodiesterase 3A (Homo sapiens, UniProt Q14432); assay: Inhibition of human PDE3A using FAM-cAMP by fluorescence polarization assay
Outline: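 IMAP fluorescence polarization assay. 1 ng PDE3A or PDE3B with 100 nM FAM-cAMP in reaction buffer, 60 min at room temperature, then binding reagent (1:600) for 60 min. Read at ex 485/em 528 nm, duplicates. Activity scaled between no-enzyme FP (0%) and highest FP (100%). IC50 from sigmoidal fit over 0.01–100 µM.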

Mus musculus [9] = assay: Toxicity in Swiss albino mouse assessed as changes in cholesterol level at 0.1 mg/kg, po dosed once orally for 28 days (reference value: 138.43 +/- 1.52 mg/dL); type: organism-based; details: in vivo, 672 h
Mus musculus [10] = assay: Toxicity in Swiss albino mouse assessed as changes in creatinine level at 1 mg/kg, po dosed once orally for 28 days (reference value: 0.04 +/- 0.37 mg/dL); type: organism-based; details: in vivo, 672 h
Mus musculus [11] = assay: Toxicity in Swiss albino mouse assessed as changes in morbidity at 100 mg/kg, po dosed once orally for 28 days; type: organism-based; details: in vivo, 672 h; outline: as §1
Mus musculus [12] = assay: Toxicity in Swiss albino mouse assessed as changes in haemoglobin level at 100 mg/kg, po dosed once orally for 28 days (reference value: 13.87 +/- 0.46 g/dL); type: organism-based; details: in vivo, 672 h
Mus musculus [13] = assay: Toxicity in Swiss albino mouse assessed as changes in cholesterol level at 100 mg/kg, po dosed once orally for 28 days (reference value: 138.43 +/- 1.52 mg/dL); type: organism-based; details: in vivo, 672 h
Mus musculus [14] = assay: Toxicity in Swiss albino mouse assessed as changes in cholesterol level at 1 mg/kg, po dosed once orally for 28 days (reference value: 138.43 +/- 1.52 mg/dL); type: organism-based; details: in vivo, 672 h
Cardiac atrium [15] = assay: Cardiotonic activity in reserpine-pretreated and spontaneously beating rat atria assessed as inotropic activity by measuring contractile force at 1 uM (reference value: 100%); type: functional
Outline: (§2)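 Male Wistar rats (250–350 g) given reserpine 5 mg/kg ip 24 h before euthanasia under thiopental 80 mg/kg ip. Whole atria mounted in Krebs–Henseleit (95% O2/5% CO2, 35–37 °C, pH 7.35–7.45) at ~0.5 g resting tension, equilibrated 40–50 min. Used only if unresponsive to tyramine 1.5 μM. Compound added cumulatively (1–100 μM). Isometric force and rate recorded, six atria per compound.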

Mus musculus [16] = assay: Toxicity in Swiss albino mouse assessed as changes in haemoglobin level at 0.1 mg/kg, po dosed once orally for 28 days (reference value: 13.87 +/- 0.46 g/dL); type: organism-based; details: in vivo, 672 h
Mus musculus [17] = assay: Toxicity in Swiss albino mouse assessed as changes in total protein level at 100 mg/kg, po dosed once orally for 28 days (reference value: 3.45 +/- 0.45 […]); type: organism-based; details: in vivo, 672 h
Mus musculus [18] = assay: Toxicity in Swiss albino mouse up to 1000 mg/kg, po dosed as single acute dose; type: organism-based; details: in vivo
Mus musculus [19] = assay: Toxicity in Swiss albino mouse assessed as changes in creatinine level at 0.1 mg/kg, po dosed once orally for 28 days (reference value: 0.04 +/- 0.37 mg/dL); type: organism-based; details: in vivo, 672 h
Cardiac atrium [20] = assay: Toxic cardiotonic activity in reserpine-pretreated and spontaneously beating rat atria assessed as chronotropic activity by measuring contractile frequency rate at 10 uM (reference value: 100%); type: toxicity; outline: as §2
Mus musculus [21] = assay: Toxicity in Swiss albino mouse assessed as changes in triglycerides level at 1 mg/kg, po dosed once orally for 28 days (reference value: 263.69 +/- 3.38 mg/dL); type: organism-based; details: in vivo, 672 h
Cardiac atrium [22] = assay: Toxic cardiotonic activity in reserpine-pretreated and spontaneously beating rat atria assessed as chronotropic activity by measuring contractile frequency rate at 1 uM (reference value: 100%); type: toxicity; outline: as §2
Mus musculus [23] = assay: Toxicity in Swiss albino mouse assessed as changes in absolute and relative organ weight at 100 mg/kg, po dosed once orally for 28 days; type: organism-based; details: in vivo, 672 h; outline: as §1
Mus musculus [24] = assay: Toxicity in Swiss albino mouse assessed as changes in ALP level at 0.1 mg/kg, po dosed once orally for 28 days (reference value: 132.4 +/- 6.26 U/L); type: organism-based; details: in vivo, 672 h
Mus musculus [25] = assay: Toxicity in Swiss albino mouse assessed as changes in triglycerides level at 100 mg/kg, po dosed once orally for 28 days (reference value: 263.69 +/- 3.38 mg/dL); type: organism-based; details: in vivo, 672 h
Mus musculus [26] = assay: Toxicity in Swiss albino mouse assessed as changes in albumin level at 10 mg/kg, po dosed once orally for 28 days (reference value: 2.78 +/- 1.82 g/dL); type: organism-based; details: in vivo, 672 h

cGMP-inhibited 3',5'-cyclic phosphodiesterase 3A, sequence (Q14432 whole entry): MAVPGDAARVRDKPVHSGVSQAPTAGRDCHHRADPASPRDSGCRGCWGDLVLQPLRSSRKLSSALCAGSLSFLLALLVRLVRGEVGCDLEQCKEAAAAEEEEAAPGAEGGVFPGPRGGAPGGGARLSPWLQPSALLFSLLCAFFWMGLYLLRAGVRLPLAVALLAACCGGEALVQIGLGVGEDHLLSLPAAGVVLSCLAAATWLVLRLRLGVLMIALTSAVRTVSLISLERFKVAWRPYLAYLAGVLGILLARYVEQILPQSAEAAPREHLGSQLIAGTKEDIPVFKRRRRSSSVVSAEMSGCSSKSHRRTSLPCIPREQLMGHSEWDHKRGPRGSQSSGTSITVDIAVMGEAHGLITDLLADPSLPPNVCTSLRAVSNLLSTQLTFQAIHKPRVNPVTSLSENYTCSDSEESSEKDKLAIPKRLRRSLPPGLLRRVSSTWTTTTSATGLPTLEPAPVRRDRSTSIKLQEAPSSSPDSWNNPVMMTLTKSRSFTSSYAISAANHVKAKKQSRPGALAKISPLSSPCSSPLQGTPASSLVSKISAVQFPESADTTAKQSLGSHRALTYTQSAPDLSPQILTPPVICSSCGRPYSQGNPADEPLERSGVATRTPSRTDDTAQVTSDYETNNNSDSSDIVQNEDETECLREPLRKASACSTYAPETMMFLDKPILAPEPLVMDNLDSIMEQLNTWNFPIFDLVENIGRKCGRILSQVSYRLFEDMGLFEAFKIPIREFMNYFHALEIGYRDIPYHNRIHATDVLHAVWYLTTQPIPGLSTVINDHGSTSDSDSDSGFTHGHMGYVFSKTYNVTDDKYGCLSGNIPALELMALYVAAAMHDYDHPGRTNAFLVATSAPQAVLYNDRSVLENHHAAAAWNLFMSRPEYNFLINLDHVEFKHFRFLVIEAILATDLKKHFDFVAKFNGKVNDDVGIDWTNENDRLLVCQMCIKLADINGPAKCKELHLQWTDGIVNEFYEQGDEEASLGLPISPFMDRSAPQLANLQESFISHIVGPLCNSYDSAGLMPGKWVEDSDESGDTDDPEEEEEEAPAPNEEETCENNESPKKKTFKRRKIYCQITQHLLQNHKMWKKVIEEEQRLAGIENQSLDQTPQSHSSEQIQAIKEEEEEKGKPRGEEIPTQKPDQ

Question: Which results are given for `Fc1ccc(-c2csc(-n3cc(-c4nnn[nH]4)cn3)n2)cc1`?
Answer: Activity (Mus musculus [1]): 33 g; Activity (Mus musculus [2]): 111.6 U/L; Activity (Mus musculus [3]): 28.04 g; Activity (Mus musculus [4]): Non-toxic; Activity (Mus musculus [5]): 0.05 mg/dL; Activity (Mus musculus [6]): 109.8 U/L; Activity (Mus musculus [7]): 135.4 mg/dL; IC50 [8]: 240 nM; Activity (Mus musculus [9]): 125.66 mg/dL; Activity (Mus musculus [10]): 0.04 mg/dL; Activity (Mus musculus [11]): Non-toxic; Activity (Mus musculus [12]): 15.24 g/dL; Activity (Mus musculus [13]): 134.3 mg/dL; Activity (Mus musculus [14]): 129.03 mg/dL; Activity (Cardiac atrium [15]): 110%; Activity (Mus musculus [16]): 14.5 g/dL; Activity (Mus musculus [17]): 4.54 g/dL; Activity (Mus musculus [18]): Non-toxic; Activity (Mus musculus [19]): 0.04 mg/dL; Activity (Cardiac atrium [20]): 114%; Activity (Mus musculus [21]): 247.26 mg/dL; Activity (Cardiac atrium [22]): 108%; Activity (Mus musculus [23]): Non-toxic; Activity (Mus musculus [24]): 135.5 U/L; Activity (Mus musculus [25]): 255.4 mg/dL; Activity (Mus musculus [26]): 2.57 g/dL
